Calls of active or inactive are those of the source. The rule behind the calls is not given here.
Experiments:
Acinetobacter baumannii = assay: Antimicrobial activity against Acinetobacter baumannii ATCC 19606 after 18 to 20 hrs by broth dilution method; assay type: functional
Method in brief: (§1)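 MICs measured against a panel of ESKAPE-representative strains, including S. aureus SA1199, at concentrations up to 64 mg/L.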

Klebsiella pneumoniae = assay: Antimicrobial activity against Klebsiella pneumoniae CIP 82.91 after 18 to 20 hrs by broth dilution method; assay type: functional; method in brief: as §1
Staphylococcus aureus [1] = assay: Antimicrobial activity against Staphylococcus aureus SA1199 after 18 to 20 hrs by broth dilution method; assay type: functional; method in brief: as §1
Escherichia coli = assay: Antimicrobial activity against Escherichia coli CIP 54.8 after 18 to 20 hrs by broth dilution method; assay type: functional; method in brief: as §1
Staphylococcus aureus [2] = assay: Antimicrobial activity against Staphylococcus aureus CIP 76.25 after 18 to 20 hrs by broth dilution method; assay type: functional; method in brief: as §1
Enterococcus faecium = assay: Antimicrobial activity against Enterococcus faecium DSMZ 20477 after 18 to 20 hrs by broth dilution method; assay type: functional; method in brief: as §1
Staphylococcus aureus [3] = assay: Antimicrobial activity against multi-drug resistant Staphylococcus aureus SA1199B overexpressing NorA after 18 to 20 hrs by broth dilution method; assay type: functional
Method in brief: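 MIC read against the NorA-overproducing S. aureus SA1199B, tested alongside its isogenic parent strain SA1199. Compounds were tested at concentrations up to 64 mg/L.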

Klebsiella aerogenes = assay: Antimicrobial activity against Enterobacter aerogenes ATCC 13048 after 18 to 20 hrs by broth dilution method; assay type: functional; method in brief: as §1
HepG2 = assay: Cytotoxicity against human HepG2 cells assessed as reduction in cell viability after 24 hrs by WST1 assay; assay type: cell-based; conditions: HepG2, 24 h
Pseudomonas aeruginosa = assay: Antimicrobial activity against Pseudomonas aeruginosa CIP 100720 after 18 to 20 hrs by broth dilution method; assay type: functional; method in brief: as §1
Staphylococcus aureus [4] = assay: Inhibition of metabolic activity in Staphylococcus aureus CIP 76.25 assessed as inhibition of resazurin reduction to resorufin at 2 mg/L treated for 15 mins measured over 2 to 6 hrs by CellTiter-Blue assay; assay type: functional, organism-based
Method in brief: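 S. aureus CIP 7625 was treated 15 min with 2 mg/L, then metabolic activity was monitored as the rate of resazurin reduction to resorufin, compared with the untreated control.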

Staphylococcus aureus [5] = assay: Growth inhibition of Staphylococcus aureus CIP 76.25 at 2 mg/L by time kill assay relative to control; assay type: functional, organism-based
Method in brief: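 S. aureus CIP 7625 proliferation was followed by absorbance at 600 nm, with or without 2 mg/L, against an untreated control curve.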

Staphylococcus aureus [6] = assay: Drug uptake in Staphylococcus aureus CIP 76.25 at 2 mg/L after 1.7 to 35 sec by fluorescence microscopic analysis; assay type: ADME, organism-based; conditions: in vivo
Method in brief: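 Uptake was tracked through the intrinsic fluorescence of the triphenylamine moiety, using fluorescence microscopy of bacteria during incubation to follow accumulation kinetics over seconds.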

Staphylococcus aureus [7] = assay: Bactericidal activity against Staphylococcus aureus CIP 76.25 assessed as log reduction in bacterial count at 2 mg/L after 30 mins by time kill assay relative to control; assay type: functional
Method in brief: (§2)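 Time-kill assay on S. aureus CIP 7625 exposed to 2 mg/L, with untreated control in parallel. Viability was followed by CFU counts over time, and log10 CFU/mL reduction was read at 30 min and 2 h of incubation.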

Staphylococcus aureus [8] = assay: Drug uptake in Staphylococcus aureus CIP 76.25 at 2 mg/L after 1.7 to 35 sec by phase contrast microscopic analysis; assay type: ADME, organism-based; conditions: in vivo
Staphylococcus aureus [9] = assay: Bactericidal activity against Staphylococcus aureus CIP 76.25 assessed as log reduction in bacterial count at 2 mg/L after 2 hrs by time kill assay relative to control; assay type: functional; method in brief: as §2

`CCCCCC[P+](CCCC)(CCCC)CCCC.[Br-]` showed an MIC (Acinetobacter baumannii) greater than 64 µg/mL, an MIC (Klebsiella pneumoniae) greater than 64 µg/mL and an MIC (Staphylococcus aureus [1]) greater than 64 µg/mL. It also gave an MIC (Escherichia coli) greater than 64 µg/mL, an MIC (Staphylococcus aureus [2]) greater than 64 µg/mL and an MIC (Enterococcus faecium) greater than 64 µg/mL. It also gave an MIC (Staphylococcus aureus [3]) greater than 64 µg/mL, an MIC (Klebsiella aerogenes) greater than 64 µg/mL and an IC50 (HepG2) of less than 0.124 µg/mL. It also gave an MIC (Pseudomonas aeruginosa) greater than 64 µg/mL.
In the case of `CCCC[P+](CCCC)(CCCC)CCCCCCOCc1ccc(N(c2ccccc2)c2ccccc2)cc1`, the inhibition (Staphylococcus aureus [4]) was “Active” and the “growth inhibition (GI)” value (Staphylococcus aureus [5]) was “Active”.
For `CCCC[P+](CCCC)(CCCC)CCCCCCOCc1ccc(N(c2ccccc2)c2ccccc2)cc1.[I-]`, the MIC (Acinetobacter baumannii) was 16 µg/mL, the MIC (Klebsiella pneumoniae) was 16 µg/mL and the MIC (Staphylococcus aureus [1]) was 1 µg/mL. It also gave an MIC (Escherichia coli) of 16 µg/mL, an MIC (Staphylococcus aureus [2]) of 1 µg/mL and an MIC (Enterococcus faecium) of 2 µg/mL. For the same compound, the MIC (Staphylococcus aureus [3]) was 1 µg/mL, the MIC (Klebsiella aerogenes) was 32 µg/mL and the IC50 (HepG2) was less than 0.124 µg/mL. For the same compound, the MIC (Pseudomonas aeruginosa) was 32 µg/mL.
For `CCCC[P+](CCCC)(CCCC)CCCCCCOCc1ccc(N(c2ccccc2)c2ccccc2)cc1.[Cl-]`, the MIC (Acinetobacter baumannii) was 16 µg/mL, the MIC (Klebsiella pneumoniae) was 16 µg/mL and the MIC (Staphylococcus aureus [1]) was 0.5 µg/mL. The MIC (Escherichia coli) was 16 µg/mL, the MIC (Staphylococcus aureus [2]) was 1 µg/mL and the MIC (Enterococcus faecium) was 1 µg/mL. For the same compound, the MIC (Staphylococcus aureus [3]) was 0.5 µg/mL, the MIC (Klebsiella aerogenes) was 16 µg/mL and the IC50 (HepG2) was less than 0.124 µg/mL. For the same compound, the MIC (Pseudomonas aeruginosa) was 32 µg/mL.
With `CCCC[P+](CCCC)(CCCC)CCCCCCOCc1ccc(N(c2ccccc2)c2ccccc2)cc1.[Br-]` the MIC (Acinetobacter baumannii) was 16 µg/mL, the Drug uptake (Staphylococcus aureus [6]) was “Active” and the MIC (Klebsiella pneumoniae) was 8 µg/mL. The MIC (Staphylococcus aureus [1]) was 0.5 µg/mL, the MIC (Escherichia coli) was 16 µg/mL and the MIC (Staphylococcus aureus [2]) was 0.5 µg/mL. The MIC (Enterococcus faecium) was 1 µg/mL, the Activity (Staphylococcus aureus [7]) was greater than 3 log10CFU/ml and the MIC (Staphylococcus aureus [3]) was 0.5 µg/mL. For the same compound, the MIC (Klebsiella aerogenes) was 32 µg/mL, the Drug uptake (Staphylococcus aureus [8]) was “Active” and the IC50 (HepG2) was less than 0.124 µg/mL. For the same compound, the Activity (Staphylococcus aureus [9]) was greater than 4 log10CFU/ml and the MIC (Pseudomonas aeruginosa) was greater than 64 µg/mL.
With `CCCCCC[P+](CCCC)(CCCC)CCCC.[I-]` the MIC (Acinetobacter baumannii) was greater than 64 µg/mL, the MIC (Klebsiella pneumoniae) was greater than 64 µg/mL and the MIC (Staphylococcus aureus [1]) was greater than 64 µg/mL. For the same compound, the MIC (Escherichia coli) was greater than 64 µg/mL, the MIC (Staphylococcus aureus [2]) was greater than 64 µg/mL and the MIC (Enterococcus faecium) was greater than 64 µg/mL. For the same compound, the MIC (Staphylococcus aureus [3]) was greater than 64 µg/mL, the MIC (Klebsiella aerogenes) was greater than 64 µg/mL and the IC50 (HepG2) was 0.189 µg/mL. For the same compound, the MIC (Pseudomonas aeruginosa) was greater than 64 µg/mL.
In the case of `CCCCCC[P+](CCCC)(CCCC)CCCC.[Cl-]`, the MIC (Acinetobacter baumannii) was greater than 64 µg/mL, the MIC (Klebsiella pneumoniae) was greater than 64 µg/mL and the MIC (Staphylococcus aureus [1]) was greater than 64 µg/mL. The MIC (Escherichia coli) was greater than 64 µg/mL, the MIC (Staphylococcus aureus [2]) was greater than 64 µg/mL and the MIC (Enterococcus faecium) was greater than 64 µg/mL. The MIC (Staphylococcus aureus [3]) was greater than 64 µg/mL, the MIC (Klebsiella aerogenes) was greater than 64 µg/mL and the IC50 (HepG2) was 5.42 µg/mL. It also gave an MIC (Pseudomonas aeruginosa) greater than 64 µg/mL.
In the case of `CCCC[P+](CCCC)(CCCC)CCCCCCOC.[Br-]`, the MIC (Acinetobacter baumannii) was greater than 64 µg/mL, the MIC (Klebsiella pneumoniae) was greater than 64 µg/mL and the MIC (Staphylococcus aureus [1]) was greater than 64 µg/mL. For the same compound, the MIC (Escherichia coli) was greater than 64 µg/mL, the MIC (Staphylococcus aureus [2]) was greater than 64 µg/mL and the MIC (Enterococcus faecium) was greater than 64 µg/mL. For the same compound, the MIC (Staphylococcus aureus [3]) was greater than 64 µg/mL, the MIC (Klebsiella aerogenes) was greater than 64 µg/mL and the IC50 (HepG2) was 0.712 µg/mL. For the same compound, the MIC (Pseudomonas aeruginosa) was greater than 64 µg/mL.
`c1ccc(N(c2ccccc2)c2ccccc2)cc1` gave an MIC (Acinetobacter baumannii) greater than 64 µg/mL, an MIC (Klebsiella pneumoniae) greater than 64 µg/mL and an MIC (Staphylococcus aureus [1]) greater than 64 µg/mL. For the same compound, the MIC (Escherichia coli) was greater than 64 µg/mL, the MIC (Staphylococcus aureus [2]) was greater than 64 µg/mL and the MIC (Enterococcus faecium) was greater than 64 µg/mL. The MIC (Staphylococcus aureus [3]) was greater than 64 µg/mL, the MIC (Klebsiella aerogenes) was greater than 64 µg/mL and the IC50 (HepG2) was less than 0.124 µg/mL. It also gave an MIC (Pseudomonas aeruginosa) greater than 64 µg/mL.
